Laboratory results reported in ChEMBL document CHEMBL2057117, “Oxoquinoline acyclonucleoside phosphonate analogues as a new class of specific inhibitors of human immunodeficiency virus type 1” (Bioorg Med Chem Lett, 2012).

Assays:
[1] = tested on: Human immunodeficiency virus 1; experiment: Antiviral activity against R5-tropic Human immunodeficiency virus 1 Ba-L subtype B infected in human PBMC assessed as inhibition of viral replication after 7 days by ELISA; type: functional, organism-based; details: 168 h
Outline: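 Phytohemagglutinin-stimulated PBMCs (2–3 days), then kept in medium with recombinant human IL-2, infected with HIV-1 Ba-L (R5-tropic, subtype B) and treated with a range of concentrations (µM). After 7 days, p24 antigen in culture supernatants was measured by capture ELISA. EC50 is the concentration reducing replication 50% versus infected controls. Mean ± SD of three independent experiments. AZT positive control.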

[2] = Selectivity ratio of CC50 for human PBMC to EC50 for R5-tropic Human immunodeficiency virus 1 Ba-L subtype B
Outline: (§1)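 Selectivity index is calculated as CC50 (XTT viability in PBMCs, 7 days) divided by EC50 (p24 ELISA, HIV-1 Ba-L-infected PBMCs, 7 days).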

[3] = Cytotoxicity against human PBMC after 7 days by XTT assay; type: cell-based; details: PBMC (peripheral blood mononuclear cells)
Outline: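 Confluent PBMCs were exposed to a range of compound concentrations for 7 days, and viability was then read by XTT. CC50 is the concentration giving 50% cytotoxicity relative to untreated controls. Mean ± SD of three independent experiments.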

[4] = tested on: Human immunodeficiency virus 1; experiment: Antiviral activity against Human immunodeficiency virus 1 Ba-L infected in macrophages assessed as inhibition of viral replication; type: functional, organism-based
[5] = Selectivity ratio of CC50 for human PBMC to EC50 for Human immunodeficiency virus 1 Ba-L; outline: as §1
[6] = tested on: Human immunodeficiency virus 1; experiment: Antiviral activity against Human immunodeficiency virus 1 infected in human PBMC assessed as inhibition of viral replication; type: functional, organism-based
Outline: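 Human PBMCs stimulated with phytohemagglutinin for 2–3 days, then kept in medium with recombinant human IL-2. Cells infected with HIV-1 Ba-L (R5-tropic, subtype B) and exposed to a range of compound concentrations for seven days. Supernatant p24 antigen measured by capture ELISA. EC50 is the concentration giving 50% less replication than infected controls. Mean ± SD of three independent experiments.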

[7] = target: Human immunodeficiency virus type 1 reverse transcriptase (Human immunodeficiency virus 1, UniProt Q72547); experiment: Inhibition of Human immunodeficiency virus 1 reverse transcriptase

Row | Structure (SMILES) | EC50 [1] | Ratio CC50/EC50 [2] | CC50 at 168 h [3] | EC50 [4] | Ratio CC50/EC50 [5] | EC50 [6] | Ki [7]
1 | CCOC(=O)c1cn(CP(=O)(OC(C)C)OC(C)C)c2ccc(C)cc2c1=O | 21.3 µM | 61.3 | 1320 µM |  |  |  | 
2 | CCOC(=O)c1cn(CP(=O)(OC(C)C)OC(C)C)c2ccc(F)cc2c1=O | 0.4 µM | 6240 | 2500 µM |  |  |  | 
3 | CCOC(=O)c1cn(CP(=O)(OC(C)C)OC(C)C)c2ccc([N+](=O)[O-])cc2c1=O | 38 µM |  | 931 µM |  |  |  | 
4 | O=C(O)c1cn([C@@H]2O[C@H](CO)[C@@H](O)[C@H]2O)c2ccc(Cl)cc2c1=O |  |  |  | 4.9 µM | 1134 | 1.5 µM | 0.5 µM
5 | Cc1cn([C@H]2C[C@H](N=[N+]=[N-])[C@@H](CO)O2)c(=O)[nH]c1=O [ZIDOVUDINE] | 0.16 µM |  | 128 µM |  |  |  | 
6 | CCOC(=O)c1cn(CP(=O)(OC(C)C)OC(C)C)c2cc(C)ccc2c1=O | 9 µM | 123.9 | 1120 µM |  |  |  | 
7 | CCOC(=O)c1cn(CP(=O)(OC(C)C)OC(C)C)c2ccc(Cl)cc2c1=O | 8.1 µM | 152.4 | 1240 µM |  |  |  | 
8 | CCOC(=O)c1cn(CP(=O)(OC(C)C)OC(C)C)c2ccc(Br)cc2c1=O | 56 µM | 14.3 | 802 µM |  |  |  | 
9 | CCOC(=O)c1cn(CP(=O)(OC(C)C)OC(C)C)c2cc(Br)ccc2c1=O | 61.2 µM | 11.9 | 731 µM |  |  |  | 
10 | CCOC(=O)c1cn(CP(=O)(OC(C)C)OC(C)C)c2cc(Cl)ccc2c1=O | 21 µM | 39.4 | 828 µM |  |  |  | 
11 | CCOC(=O)c1cn(CP(=O)(OC(C)C)OC(C)C)c2ccccc2c1=O | 7.3 µM | 316.4 | 2310 µM |  |  |  | 
12 | CCOC(=O)c1cn(CP(=O)(OC(C)C)OC(C)C)c2cc([N+](=O)[O-])ccc2c1=O | 22 µM | 36.9 | 812 µM |  |  |  | 
13 | CCOC(=O)c1cn(CP(=O)(OC(C)C)OC(C)C)c2cc(F)ccc2c1=O | 0.2 µM | 14675 | 2940 µM |  |  |  | 
